According to ChEMBL document CHEMBL1122927, “Metabolism of the nigrostriatal toxin 1-methyl-4-phenyl-1,2,3,6-tetrahydropyridine by liver homogenate fractions” (J Med Chem, 1985):

How the values were obtained:
Assay type in all cases: ADME
Conditions in all cases: microsomes
[1] = organism: Oryctolagus cuniculus; assay: Formation of metabolite by rabbit liver microsomal preparation in presence of SKF525A,at 2 hour
Outline: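 Rabbit liver microsomes were preincubated 5 min with SKF 525A (5 × 10⁻⁴ M) before MPTP (0.5–1.0 mM) was added. Run in 100 mM Hepes pH 7.6 with an NADPH-generating system, 2–3 mg protein/mL, 37 °C, 2 h. Stopped with cold acetonitrile. Nor and N-oxide products quantified by reverse-phase HPLC (254 nm) as nmol/mL per 2 h.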

[2] = organism: Oryctolagus cuniculus; assay: Formation of metabolite by rabbit liver microsomal preparation in presence of N2,at 2 hour
Outline: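 Incubation under 100% N2, with N2-saturated buffer in sealed vials. Rabbit liver microsomes (2–3 mg protein/mL), 100 mM Hepes pH 7.6, NADPH-generating system, 0.5–1.0 mM MPTP, 37 °C, 2 h. Stopped with ice-cold acetonitrile. Nor and N-oxide products read by reverse-phase HPLC at 254 nm, expressed as nmol/mL per 2 h.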

[3] = organism: Oryctolagus cuniculus; assay: Formation of metabolite by rabbit liver microsomal preparation in presence of Co-O2 (90:10),at 2 hour
Outline: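 Buffer was saturated with CO-O2 (90:10), and incubation ran in sealed vials under that gas. Rabbit liver microsomes (2–3 mg protein/mL), 100 mM Hepes pH 7.6, NADPH-generating system, 0.5–1.0 mM MPTP, 37 °C, 2 h. Stopped with cold acetonitrile. Nor and N-oxide products quantified by reverse-phase HPLC (254 nm) as nmol/mL per 2 h.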

[4] = organism: Oryctolagus cuniculus; assay: Formation of metabolite by rabbit liver microsomal preparation in absence of NADPH, at 2 hours
Outline: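 Rabbit liver microsomes (2–3 mg protein/mL), 100 mM Hepes pH 7.6, 0.5–1.0 mM MPTP, with the NADPH-generating system omitted; 37 °C for 2 h. Stopped with cold acetonitrile and centrifuged. Nor and N-oxide products measured by reverse-phase HPLC at 254 nm as nmol/mL per 2 h.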

[5] = organism: Oryctolagus cuniculus; assay: Formation of metabolite by rabbit liver microsomal preparation in presence of NADPH, at 2 hours
Outline: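 Male New Zealand white rabbit liver microsomes (100000g pellet, 2–3 mg protein/mL) in 100 mM Hepes pH 7.6 with an NADPH-generating system and 0.5–1.0 mM MPTP, in air, 37 °C, 2 h. Stopped with 2 volumes ice-cold acetonitrile, then centrifuged. Reverse-phase HPLC (acetonitrile/100 mM acetic acid 65:35, pH 5.6, 254 nm) quantified nor and N-oxide peaks as nmol/mL per 2 h.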

Structure (SMILES)	Amount of metabolite [1]	Amount of metabolite [2]	Amount of metabolite [3]	Amount of metabolite [4]	Amount of metabolite [5]
C[N+]1([O-])CC=C(c2ccccc2)CC1 (stereo not given)	170 nM ml-1	0 nM ml-1	160 nM ml-1	0 nM ml-1	190 nM ml-1
C1=C(c2ccccc2)CCNC1	70 nM ml-1	16 nM ml-1	53 nM ml-1	0 nM ml-1	130 nM ml-1
